# Test results as given in PMC12541585 (Acta Pharmaceutica Sinica. B, 2025).
# Tested on: MDA-MB-231 xenograft
# Experiment: MDA-MB-231 xenograft model
# Assay type: in vivo, BALB/c nude mice
# Conditions: immunohistochemical staining of MDA-MB-231 tumors, vs control group
# Method in brief: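 Female nude mice received 5×10^6 MDA-MB-231 cells in 100 μL Matrigel/PBS (1:1) subcutaneously into the right flank. At ≥80 mm³, mice were randomised into five groups, each dosed intraperitoneally every three days: test compound at 0.1, 0.5 or 1 mg/kg, paclitaxel 4 mg/kg, or PBS. Excised tumour sections were stained with anti-CXCR4 (1:100, 4 °C overnight), then HRP secondary (30 min) and DAB.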
smiles,measurement,value
"CC(=O)O[C@H]1C(=O)[C@@]2(C)[C@H]([C@H](OC(=O)c3ccccc3)[C@]3(O)C[C@H](OC(=O)[C@H](O)[C@@H](NC(=O)c4ccccc4)c4ccccc4)C(C)=C1C3(C)C)[C@]1(OC(C)=O)CO[C@@H]1C[C@@H]2O [PTX, Paclitaxel]",proportion of CXCR4-positive cells in tumor tissue,little effect
